High-throughput results deposited in PubChem by several laboratories.
STAT1 activator: activators of IFN-gamma induced STAT1 signaling; NIH 3T3 STAT1-luciferase reporter, luminescence; 100% = IFN-gamma alone, no compound; activation (% of control), % at 5.5 µM; hit rate 2.6% among 200,000; AID 932;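 active means activation above the screen-wide mean activation plus 3 SD, cut at about 130% in these data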;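 further: raw ratio to IFN-gamma control signal so 100% means no change and 0% no light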
APP 5'UTR act: APP 5'UTR luciferase reporter activation; activation, % at 2 µM; SH-SY5Y APP 5'UTR luciferase reporter, luminescence; zero percent = DMSO vehicle wells; AID 1276; hit rate 1% among 190,000;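 active means activation above a set limit, based on mean plus 3 SD of controls, cut at about 140% in these data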
FLuc inh counter: counter-screen for luciferase assay inhibitors: firefly luciferase inhibition. ATPLite firefly luciferase biochemical luminescence, 10 min. hit rate 1.5% among 200,000. P08659. AID 1006. inhibition, % at 10 µM;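 active means inhibition above about 50% when tested at 10 µM, limit read from the data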
Target sequence (P08659 whole entry, looked up): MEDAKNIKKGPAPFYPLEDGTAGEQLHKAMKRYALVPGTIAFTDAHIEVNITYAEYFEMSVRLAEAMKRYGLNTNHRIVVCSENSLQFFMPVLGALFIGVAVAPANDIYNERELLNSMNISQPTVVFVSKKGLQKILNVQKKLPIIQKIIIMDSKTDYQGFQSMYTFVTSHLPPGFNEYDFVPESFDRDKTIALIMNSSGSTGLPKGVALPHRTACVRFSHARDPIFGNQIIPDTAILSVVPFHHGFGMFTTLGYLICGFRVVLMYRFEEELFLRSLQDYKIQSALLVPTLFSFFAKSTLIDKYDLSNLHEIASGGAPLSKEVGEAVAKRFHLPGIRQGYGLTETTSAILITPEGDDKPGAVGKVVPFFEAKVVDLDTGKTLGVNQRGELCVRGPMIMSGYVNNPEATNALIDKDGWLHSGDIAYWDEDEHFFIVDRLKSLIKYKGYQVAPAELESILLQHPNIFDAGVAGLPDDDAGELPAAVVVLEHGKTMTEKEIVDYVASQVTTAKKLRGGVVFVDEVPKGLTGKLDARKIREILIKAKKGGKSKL
APP 5UTR inh: APP translation inhibition | SH-SY5Y APP 5'UTR-luciferase reporter, luminescence | inhibition, % at 2 µM | hit rate 0.82% among 190,000 | AID 1285;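 active means inhibition above a set limit, derived from the sample mean plus 3 SD, cut at about 45% in these data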
NF-kB expr up: compounds increasing NF-kB expression in human neuronal cells; hit rate 1.6% among 190,000; NF-kB reporter expression; stronger effect = higher value; fold change at 12.5 µM; AID 1239; in the data active means fold change above about 3.3
FLuc act counter: firefly luciferase counter-screen for stimulation assays; P08659; ATPlite luciferase biochemical, luminescence, 10 min; 0 = ATP-free wells, 1 = DMSO control; activation factor at 10 µM; 200,000 tested, under 10 active;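 active means luciferase activation factor, scaled between plate controls, of at least 2 with compound at 10 µM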
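Material: Luciferase/luciferin reagent mix; Doses: test compounds dosed from 2 mM stocks in 100% DMSO; Schedule: 10 min incubation after luciferase reagent addition, room temperature; Measured by: luminescence from luciferase reaction; Read-out: luminescence gain marking luciferase activators.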
Numbers without * were called inactive; nt = no result given. Hits are enriched below; roughly 4.8% of the tested compounds scored in any of these assays.

SMILES	STAT1 activator	APP 5'UTR act	FLuc inh counter	APP 5UTR inh	NF-kB expr up	FLuc act counter
CC(=Nc1cccc(O)c1)c1sc2ccccc2c1O	112	161*	53*	-161	10*	0.5
CNc1ncc(C(=O)c2ccccc2)s1	114	26	-1	-26	1.8	1
O=C(Nc1ccc(N2CCCCC2)cc1)c1cncc(Br)c1	134*	108	30	-108	4*	0.7
Nc1c(C(=O)Nc2ccc(S(=O)(=O)N3CCCC3)cc2)sc2nc3ccc(OC(F)(F)F)cc3cc12	108	-73	-3	73*	1.4	1
Nc1ccn(Cc2ccccc2)n1	98	5	-4	-5	1.4	1
COc1cc(OC)cc(C(=O)NCC(=O)OCc2nc3ccccc3s2)c1	145*	140*	21	-140	1.8	0.8
COc1cccc(C(=O)/C=C/Nc2ccc(S(=O)(=O)Nc3nc(C)cc(C)n3)cc2)c1	97	-9	-3	9	1.2	1
N/C(=N\OC(=O)Cc1ccccc1[N+](=O)[O-])c1ccncc1	99	10	-8	-10	0.81	1.1
O=[N+]([O-])c1cccc(Cl)c1CSc1ccccn1	92	-10	-7	10	1.4	1.1
O=C(/C=C/c1cccc([N+](=O)[O-])c1)N1CCOCC1	96	-4	-4	4	1.2	1
CCCC(=O)N1CCN(c2ccc(NC(=O)c3ccc([N+](=O)[O-])o3)cc2Cl)CC1	124	-98	-4	98*	nt	1
COc1ccc2c(c1OC)C(=O)N(c1cccc(C)c1)C2=O	136*	10	19	-10	1.5	0.8
COc1ccccc1NS(=O)(=O)c1cccc(NC(=O)c2cc3ccccc3oc2=O)c1	140*	97	7	-97	2.8	0.9
Cc1ccc(NC(=O)Nc2cccs2)cc1	115	95	64*	-95	2.2	0.4
Cc1ccc(NCC(=O)NNC2=NCCC2)c(C)c1	97	-6	-8	6	1.3	1.1
COc1cc(/C=N/NC(=O)c2nc(-c3ccccc3)n(-c3ccccc3)n2)ccc1O	103	-12	-3	12	0.76	1
CCOc1ccc(NC(=O)c2ccccc2CO)cc1	126	32	38	-32	1.7	0.6
Cc1ccc(C)c(N2CCN(c3ccc(N4C(=O)COCC4=O)cc3[N+](=O)[O-])CC2)c1	100	30	-3	-30	1.1	1
O=[N+]([O-])c1ccc(/C=C/c2ccc3ccccc3n2)cc1	51	165*	76*	-165	5.2*	0.2
COC(=O)c1ccc(-c2nc(-c3cccs3)no2)cc1	53	136*	72*	-136	1	0.3
Cc1cc(C)c2[nH]c(=O)c(CN(Cc3cccs3)C(=S)NCc3ccco3)cc2c1	96	1	-6	-1	0.88	1.1
O=C(NCCc1ccccc1)C1(c2ccccc2)CC1(Cl)Cl (configuration not stated)	95	2	-2	-2	3.4*	1
COc1cc(C(Nc2ccccn2)c2ccc3ccc(C)nc3c2O)cc(OC)c1O (configuration not stated)	94	-18	-5	18	6*	1
O=C(CC1(O)C(=O)N(C/C=C/c2ccccc2)c2ccccc21)c1ccccn1 (configuration not stated)	94	-57	-3	57*	3.8*	1
COc1cc(OC)cc(C(=O)N/N=C/c2ccc(OC)c(COc3ccc4ccccc4c3)c2)c1	103	-56	3	56*	1.1	1
SMILES	STAT1 activator	APP 5'UTR act	FLuc inh counter	APP 5UTR inh	NF-kB expr up	FLuc act counter
O=C(Cc1cccs1)N1CCN(S(=O)(=O)c2ccc(Br)cc2)CC1	100	5	-4	-6	1.2	1
Cc1cnc(C(=O)Nc2ccc(N3CCOCC3)cc2)cn1	122	8	9	-8	1.2	0.9
CCN1CCN(Cc2nc3c(c(=O)n(C)c(=O)n3C)n2Cc2ccccc2Cl)CC1	94	-4	-4	4	1	1
Cc1cc(=O)n2[nH]c(N)c(N=Nc3ccccc3F)c2n1	105	1	-1	-1	1.4	1
Cc1cc(NC(=O)c2noc3c2CCc2ccccc2-3)no1	nt	nt	-2	nt	1.7	1
Cc1c(/C=C/C(=O)c2ccccc2)cnn1C	107	81	42	-81	2.6	0.6
O=C(Nc1cc2c(ccc3ccccc32)oc1=O)C1CCCCC1	96	2	-5	-2	1.1	1
CCOC(=O)c1sc(=NC(=O)c2cccc(C)c2)n(C)c1C	142*	162*	40	-162	3.5*	0.6
